# Test results published in ChEMBL document CHEMBL3098078, “Design, Synthesis, and Antiviral Evaluation of Chimeric Inhibitors of HIV Reverse Transcriptase” (ACS Med Chem Lett, 2013).
# The source made the active and inactive calls. No cut-off for these calls is given here.
# How the values were obtained:
# [1] = biological target: Human immunodeficiency virus type 1 reverse transcriptase (Human immunodeficiency virus 1, UniProt Q72547); assay: Inhibition of HIV-1 6His-tagged reverse transcriptase p66/p51-mediated TTP incorporation into D23/D36 primer/template preincubated for 15 mins followed by D23/D36 primer/template and TTP addition measured after 15 mins by PAGE analysis
# In short: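 Steady-state competition assay measuring inhibition of HIV-1 RT-catalysed TTP incorporation opposite template A into radiolabeled D23/D36 primer/template. Products are resolved on gel across increasing inhibitor concentrations, with a reference NNRTI positive control at 250 nM. Percent RT activity loss is plotted against inhibitor concentration to derive IC50.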
# [2] = biological target: Human immunodeficiency virus type 1 reverse transcriptase (Human immunodeficiency virus 1) (UniProt Q72547); assay: Ratio of d4T IC50 to compound IC50 for HIV-1 6His-tagged reverse transcriptase p66/p51
# [3] = biological target: Human immunodeficiency virus type 1 reverse transcriptase (Human immunodeficiency virus 1) (UniProt Q72547); assay: Binding affinity to HIV-1 6His-tagged reverse transcriptase p66/p51 assessed as compound incorporation into D23/D36 primer/template at 50 uM after 60 mins by PAGE analysis in presence of MgCl2
# In short: (§1)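 Single-turnover incorporation by HIV-1 RT of the chimeric triphosphate as substrate, using radiolabeled D23/D36 primer/template (template base pairs with TTP). Reactions are sampled at a 0 time point, and a negative control lacks Mg2+. Products are resolved by gel electrophoresis to detect an elongated primer band. A mispaired D23/D36B primer/template (dC opposite template dGMP) serves as a comparison.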
# [4] = biological target: Human immunodeficiency virus type 1 reverse transcriptase (Human immunodeficiency virus 1) (UniProt Q72547); assay: Binding affinity to HIV-1 6His-tagged reverse transcriptase p66/p51 assessed as compound incorporation into D23/D36 primer/template at 50 uM after 60 mins by PAGE analysis; in short: as §1
# [5] = (§2) Cytotoxicity against human MT2 cells after 5 days by MTT assay; assay type: cell-based; conditions: MT2 cells
# In short: (§3)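 MT-2 cells infected with HIV-1 IIIB are read by MTT assay following a previously published protocol. Inhibition of viral replication gives EC50, and the cytotoxicity read-out gives CC50.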
# [6] = tested on: Human immunodeficiency virus 1; assay: Antiviral activity against HIV1 3B infected in human MT2 cells after 5 days by MTT assay; assay type: functional, organism-based
# In short: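 HIV-1 IIIB replication in MT-2 cell culture, with MTT read-out following a previously published protocol. The nucleoside form was tested. d4T and ddC (NRTI) and TMC120 (NNRTI) were run alongside as positive controls.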
# MT2 = assay: as §2; assay type: cell-based; conditions: mt2, 120 h; in short: as §3
# [7] = tested on: Human immunodeficiency virus 1; assay: Ratio of d4T EC50 to compound EC50 for HIV1 3B infected in human MT2 cells; assay type: functional
# [8] = Selectivity index, ratio of CC50 for human MT2 cells to EC50 for HIV1 3B; assay type: toxicity, cell-based; conditions: read-out: Ratio CC50/EC50
SMILES,IC50 [1] [nM],Ratio IC50 [2],Activity [3],CC50 at 120 h [5] [nM],Ratio EC50 [7],selectivity ratio [8],also measured
Cc1cc(C#CCCCCCCCC(=O)NCc2cn([C@H]3C[C@H](O)[C@@H](COP(=O)(O)OP(=O)(O)OP(=O)(O)O)O3)c(=O)[nH]c2=O)cc(C)c1Oc1ccnc(Nc2ccc(C#N)cc2)n1,6,2000,Active,–,–,–,Activity [4]: inactive
Cc1cc(C)c(Nc2ccnc(Nc3ccc(C#N)cc3)n2)c(C)c1 [DAPIVIRINE],–,–,–,1900,–,–,–
Cc1cn([C@H]2C=C[C@@H](CO)O2)c(=O)[nH]c1=O [STAVUDINE],–,–,–,2200,–,–,"EC50 ([6]; Human immunodeficiency virus 1, 3B, MT2, 120 h): 3.6 µM"
Nc1ccn([C@H]2CC[C@@H](CO)O2)c(=O)n1 [ZALCITABINE],–,–,–,4000,–,–,–
Cc1cc(C#CCCCCCCCC(=O)NCc2cn([C@H]3C[C@H](O)[C@@H](CO[PH](=O)O)O3)c(=O)[nH]c2=O)cc(C)c1Oc1ccnc(Nc2ccc(C#N)cc2)n1,4.3,3000,inactive,–,16,27,Activity (MT2): Toxic; Activity [6]: Active
Cc1cc(C#CCCCCCCCC(=O)NCc2cn([C@H]3C[C@H](O)[C@@H](CO)O3)c(=O)[nH]c2=O)cc(C)c1Oc1ccnc(Nc2ccc(C#N)cc2)n1,–,–,–,–,30,18,–
